Data set [1] is described as follows: Cytotoxicity against mouse RAW264.7 cells assessed as maximum non-toxic dose after 48 hrs by MTT assay. The data set is classed as cell-based. The gist of the method: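 RAW 264.7 cells exposed 48 h to serial dilutions (top 150 µM, 100 µM for one compound) in duplicate, control 0.25% DMSO. MTT 0.5 mg/mL added for 4 h, formazan dissolved in DMSO, absorbance 550 nm. […] 3–4 independent experiments.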
Background: Formazan colour is commonly taken as a measure of viable cells.

Data set [2] is described as follows: Cytotoxicity against mouse RAW264.7 cells after 48 hrs by MTT assay. The data set is classed as cell-based.
The nature of data set [3]: Selectivity index, ratio of CC50 for mouse RAW264.7 cells to IC50 for MNV1 CW1 infected in mouse RAW264.7 cells. The format is functional.
For another data set, the system named is rhinovirus A1B. Kind of data set: Antiviral activity against HRV-1B infected in human HeLa cells assessed as inhibition of viral plaque formation. The data set is classed as functional, organism-based, Human rhinovirus 1B. To be noted: Rhinovirus A.
A short description of data set [4]: Antiviral activity against MNV1 CW1 infected in mouse RAW264.7 cells assessed as inhibition of viral plaque formation after 24 hrs by neutral red staining. The format is functional, cell-based, Murine norovirus 1. Particulars: for IC50: Murine norovirus 1, CW1, RAW264.7, 24 h. The gist of the method: (§1)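 Confluent RAW 264.7 cells (plated at 5.0 × 10^5 cells/mL, 24 h, then maintenance medium with 2% FBS) infected 1 h at 37 °C with MNV-1.CW1 at 20-80 PFU/well, with compound present during infection and in first agarose overlay for 24 h. Second overlay with neutral red, further 24 h, plaques counted. Top concentration 50 µM (10 µM for some).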

Another data set concerns rhinovirus B14. Put plainly: Antiviral activity against HRV-14 infected in human HeLa cells assessed as inhibition of viral plaque formation. The data set is classed as functional, organism-based. Particulars: Rhinovirus B.
Data set [5] can be described thus: Cytotoxicity against mouse RAW264.7 cells assessed as cell viability at 2.34 uM after 48 hrs by MTT assay. The data set is classed as cell-based. To be noted: read-out: Activity.
The nature of data set [6]: Antiviral activity against MNV1 CW1 infected in mouse RAW264.7 cells assessed as inhibition of viral plaque formation at 10 uM after 24 hrs by neutral red staining. The format is functional, Murine norovirus 1. Particulars: Norwalk virus, CW1, RAW264.7, 24 h. In outline:
as §1

A short description of data set [7]: Antiviral activity against MNV1 CW1 infected in mouse RAW264.7 cells assessed as inhibition of viral plaque formation at 50 uM after 24 hrs by neutral red staining. The format is functional, Murine norovirus 1. Particulars: Norwalk virus, CW1, RAW264.7, 24 h. In outline: as §1
The test system of data set [8] is RAW264.7. Kind of data set: (§2) Antiviral activity against MNV1 CW1 infected in mouse RAW264.7 cells assessed as inhibition of viral plaque formation treated for 48 hrs after viral infection by neutral red staining. The format is functional, cell-based. To be noted: Murine norovirus 1. The gist of the method:
(§3)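 Compound added only in the agarose overlays for 48 h after 1 h MNV-1.CW1 infection of confluent RAW 264.7 cells; neutral red second overlay at 24 h, plaques counted after further 24 h. IC50 relative to DMSO-treated infected control; run alongside standard conditions.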

Data set [9] in a line: as §2. The format is functional, cell-based, Murine norovirus 1. To be noted: Norwalk virus, CW1, RAW264.7, 48 h. The gist of the method: as §3
The test system of data set [10] is RAW264.7. Put plainly: Cytotoxicity against mouse RAW264.7 cells at 100 uM after 48 hrs by MTT assay. To be noted: raw264.7, 48 h. The data set is classed as cell-based.
The nature of data set [11]: Antiviral activity against MNV1 CW1 infected in mouse RAW264.7 cells assessed as inhibition of viral plaque formation treated for 1 hr during viral infection followed by 48 hrs compound addition post infection by neutral red staining. The data set is classed as functional, cell-based, Murine norovirus 1. To be noted: Norwalk virus, CW1, RAW264.7. The gist of the method: as §1

The subject of data set [12] is RAW264.7. Put plainly: (§4) Antiviral activity against MNV1 CW1 infected in mouse RAW264.7 cells assessed as inhibition of viral plaque formation treated for 1 hr during viral infection by neutral red staining. The format is functional, cell-based. Particulars: Murine norovirus 1. The gist of the method: (§5)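 Time-of-addition variant: RAW 264.7 cells exposed to serial compound concentrations only during the 1 h MNV-1.CW1 infection at 37 °C, then compound-free agarose overlays (neutral red second overlay, 24 h + 24 h) and plaque count. IC50 vs DMSO control; three independent experiments in duplicate.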

A short description of data set [13]: as §4. The data set is classed as functional, cell-based, Murine norovirus 1. Particulars: Norwalk virus, CW1, RAW264.7, 1 h. The gist of the method:
as §5

The structures appear in SMILES notation.

For `Cc1ccc(/C=C/c2cc(=O)c3ccccc3o2)cc1`, the MNTC at 48 h in data set [1] (read-out: MNTD70) and in data set [1] (read-out: MNTD90) was greater than 150 µM throughout. Moreover, the CC50 (in general, the concentration that lowers cell viability or growth by half) at 48 h in data set [2] is greater than 150 µM. In addition, the “Ratio CC50/IC50” value in data set [3] was greater than 6.3. Further, the IC50 (as a rule, the concentration needed to halve the response being measured) in the data set on rhinovirus A1B is greater than 6.25 µM; in data set [4] it was 23.7 µM; in the data set on rhinovirus B14, greater than 6.25 µM.
For `C/C(=C\c1ccccc1)c1oc2ccccc2c(=O)c1O`, the viability at 48 h, 2.34 µM in data set [5] is 81%. Besides, the MNTC at 48 h is 18.8 µM in data set [1] (read-out: MNTD70) and less than 2.34 µM in data set [1] (read-out: MNTD90). The inhibition (as a rule, the drop in the measured response relative to a control, in per cent) at 10 µM in data set [6] is 40.8%. Also, the midpoint of cytotoxicity in data set [2], the CC50 at 48 h, lay at 46.7 µM. Moreover, in data set [4], the IC50 was greater than 10 µM.
In the case of `COc1ccc(/C=C/c2cc(=O)c3ccccc3o2)cc1`, the results for the MNTC at 48 h in data set [1] (read-out: MNTD70) and in [1] (read-out: MNTD90) were greater than 100 µM and 50 µM, respectively.
For the compound `O=c1c(O)c(/C=C/c2ccccc2)oc2ccccc12`, the results for the MNTC at 48 h in [1] (read-out: MNTD70) and in data set [1] (read-out: MNTD90) were 18.8 µM and 2.34 µM, respectively. The inhibition at 10 µM in data set [6] is 6.8%. For the same compound, half-maximal cytotoxicity in data set [2] (CC50 at 48 h) was put at 52.1 µM. Also, the IC50 with rhinovirus A1B is 5.13 µM; in [4], greater than 10 µM; with rhinovirus B14, 9.76 µM.
As for `O=c1ccoc2ccccc12` [CHROMONE], the MNTC at 48 h in data set [1] (read-out: MNTD70) is greater than 150 µM. Besides, in data set [1] (read-out: MNTD90), the MNTC at 48 h stood at 37.5 µM. In [2], this compound came in with a 50% cytotoxic concentration (CC50) at 48 h greater than 150 µM. In data set [4], the “inhibition (INH)” value worked out at 29.9% and the concentration for half-maximal inhibition (IC50) was greater than 50 µM.
For the compound `O=c1cc(/C=C/c2ccc(Cl)cc2)oc2ccccc12`, the MNTC at 48 h in data set [1] (read-out: MNTD70) is greater than 150 µM; in [1] (read-out: MNTD90) it was 75 µM.
For the compound `O=c1cc(/C=C/c2ccc(O)cc2)oc2ccccc12`, in data set [5], the viability at 48 h, 2.34 µM is 86%. In addition, the MNTC at 48 h in [1] (read-out: MNTD70) was greater than 150 µM; in data set [1] (read-out: MNTD90), less than 2.34 µM. The inhibition at 50 µM in data set [7] was 21.1%. Besides, the CC50 at 48 h in data set [2] is greater than 150 µM. Also, the half-inhibitory concentration (IC50) in the data set on rhinovirus A1B is 9.29 µM; in data set [4] it was greater than 50 µM; in the data set with rhinovirus B14 it was 6.41 µM.
With `O=c1cc(/C=C/c2ccccc2)oc2ccccc12`, the figures for the MNTC at 48 h in data set [1] (read-out: MNTD70) and in [1] (read-out: MNTD90) were greater than 150 µM and 75 µM, respectively. This compound also yielded a CC50 at 48 h in data set [2] greater than 150 µM. Also, the “Ratio CC50/IC50” value in data set [3] is greater than 8.5. Moreover, the IC50 with rhinovirus A1B is 6.19 µM; in data set [4] it was 17.7 µM; in the data set on rhinovirus B14, greater than 25 µM.
Take `O=c1cc(/C=C/c2ccccc2)oc2cccc(O)c12`: the inhibition result in the data set on RAW264.7 [8] and in the data set with RAW264.7 [12] was “Dose-dependent effect” throughout. The IC50 is 8.2 µM in data set [9], 6.9 µM in data set [11], 39 µM in data set [13] and 7 µM in [4]. Also, the MNTC at 48 h was greater than 150 µM in [1] (read-out: MNTD70) and 4.69 µM in [1] (read-out: MNTD90). Moreover, the Activity entry in the data set on RAW264.7 [10] is given as “Non-toxic”. The same compound had a CC50 at 48 h in data set [2] greater than 150 µM. Also, the “Ratio CC50/IC50” value in [3] is on record as greater than 21.6.
In the case of `O=c1cc(/C=C/c2ccccc2)oc2cccc(OCc3ccccc3)c12`, the MNTC at 48 h was greater than 150 µM in data set [1] (read-out: MNTD70) and 75 µM in [1] (read-out: MNTD90). The inhibition at 50 µM in [7] came out at 39.4%. The compound also displayed a 50% cytotoxic concentration (CC50) at 48 h in [2] greater than 150 µM. Besides, in [4], the IC50 was greater than 50 µM.
As to `COc1c(/C=C/c2ccccc2)oc2ccccc2c1=O`, the MNTC at 48 h in data set [1] (read-out: MNTD70) stood at 75 µM; in data set [1] (read-out: MNTD90), 37.5 µM. Further, in [2], the cytotoxic concentration (CC50) at 48 h was greater than 150 µM. In addition, the “Ratio CC50/IC50” value in [3] is greater than 4. Also, the IC50 in the data set with rhinovirus A1B was found to be 1.1 µM; in data set [4] it was 37.9 µM; in the data set with rhinovirus B14, 1.6 µM.
Consider `C/C(=C\c1ccccc1)c1cc(=O)c2ccccc2o1`, for which the MNTC at 48 h in data set [1] (read-out: MNTD70) and in data set [1] (read-out: MNTD90) was greater than 150 µM throughout. Further, the CC50 at 48 h in [2] is greater than 150 µM. Besides, the “Ratio CC50/IC50” value in [3] is reported as greater than 8.3. In addition, the concentration for half-maximal inhibition (IC50) in data set [4] was determined as 18 µM.

The values above are taken from ChEMBL document CHEMBL1166010, “(E)-2-styrylchromones as potential anti-norovirus agents” (Bioorg Med Chem, 2010).
